Assay results from ChEMBL document CHEMBL2375253, “Discovery of novel 2,6-disubstituted pyridazinone derivatives as acetylcholinesterase inhibitors” (Eur J Med Chem, 2013).

Tests used:
Acetylcholinesterase = molecular target: T1, Acetylcholinesterase (Rattus norvegicus, UniProt P37136); assay: Inhibition of AChE in rat cerebral cortex homogenates using acetylthiocholine iodide as substrate after 8 mins by Ellman's spectrophotometric method; assay type: tissue-based
T1 sequence (P37136 whole entry): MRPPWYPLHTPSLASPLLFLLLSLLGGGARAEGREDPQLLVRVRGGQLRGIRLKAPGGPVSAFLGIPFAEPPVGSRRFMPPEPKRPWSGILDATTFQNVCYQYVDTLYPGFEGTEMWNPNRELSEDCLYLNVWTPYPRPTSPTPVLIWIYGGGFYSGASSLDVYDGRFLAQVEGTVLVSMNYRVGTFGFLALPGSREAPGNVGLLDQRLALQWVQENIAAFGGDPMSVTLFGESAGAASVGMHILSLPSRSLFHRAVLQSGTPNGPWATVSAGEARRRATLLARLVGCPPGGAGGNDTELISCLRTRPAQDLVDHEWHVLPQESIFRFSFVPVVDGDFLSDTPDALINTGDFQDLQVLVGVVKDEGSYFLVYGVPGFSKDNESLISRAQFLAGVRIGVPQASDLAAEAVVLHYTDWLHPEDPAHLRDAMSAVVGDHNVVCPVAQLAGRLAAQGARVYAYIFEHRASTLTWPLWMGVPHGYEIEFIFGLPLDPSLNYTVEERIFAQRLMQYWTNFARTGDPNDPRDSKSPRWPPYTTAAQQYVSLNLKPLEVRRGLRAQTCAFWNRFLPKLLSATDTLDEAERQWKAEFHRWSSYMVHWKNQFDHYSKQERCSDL
Method in brief: (§1)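 Ellman colorimetric assay. Compounds were dissolved in DMSO to 10 mM and diluted in double-distilled water. Each mixture held compound, phosphate buffer ([…]) and enzyme with substrate. For AChE, rat cerebral cortex homogenate was used with acetylthiocholine iodide (2 mM solution). For BuChE, rat serum was used with S-butyrylthiocholine iodide (2 mM solution). Incubated 8 min, stopped with 3% SDS, then 0.2% DTNB added. Absorbance read at 440 nm, duplicates.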

Butyrylcholinesterase = Butyrylcholinesterase (Rattus norvegicus, UniProt Q9JKC1); assay: Inhibition of rat serum BuChE using S-butyrylthiocholine iodide as substrate after 8 mins by Ellman's spectrophotometric method; method in brief: as §1
Rattus norvegicus = species: Rattus norvegicus; assay: Selectivity ratio of IC50 for rat serum BuChE to IC50 for AChE in rat cerebral cortex homogenates; assay type: tissue-based

Butyrylcholinesterase, sequence (Q9JKC1 whole entry): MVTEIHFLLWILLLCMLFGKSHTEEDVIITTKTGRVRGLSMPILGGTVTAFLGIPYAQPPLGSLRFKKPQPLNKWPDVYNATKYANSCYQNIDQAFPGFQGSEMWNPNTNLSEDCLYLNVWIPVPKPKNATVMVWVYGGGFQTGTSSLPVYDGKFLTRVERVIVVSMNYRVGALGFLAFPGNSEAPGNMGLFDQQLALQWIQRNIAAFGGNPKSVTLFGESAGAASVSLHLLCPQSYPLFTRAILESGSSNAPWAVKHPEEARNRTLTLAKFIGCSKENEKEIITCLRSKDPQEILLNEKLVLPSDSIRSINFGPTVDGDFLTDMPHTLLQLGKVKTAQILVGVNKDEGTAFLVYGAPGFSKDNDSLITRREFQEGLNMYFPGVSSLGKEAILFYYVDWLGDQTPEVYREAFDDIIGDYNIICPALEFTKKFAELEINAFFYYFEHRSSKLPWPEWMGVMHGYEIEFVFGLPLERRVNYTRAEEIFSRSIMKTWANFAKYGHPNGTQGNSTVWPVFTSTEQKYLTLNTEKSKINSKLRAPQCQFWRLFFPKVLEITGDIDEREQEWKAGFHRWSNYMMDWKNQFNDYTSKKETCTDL

`CCN(CC)C(=O)C1CCN(C(=O)Nc2cccc(Cn3nc(-c4cccc(Cl)c4)ccc3=O)c2)CC1` was tested. Which IC50 (Acetylcholinesterase; read-out: IC50) did it give?
The IC50 was 648 nM.

Which IC50 (Acetylcholinesterase; read-out: IC50) does the source give for `CCN(CC)C(=O)C1CCN(C(=O)Nc2cccc(Cn3ncccc3=O)c2)CC1` here?
Its IC50 is 4900 nM.

`CCN(CC)C(=O)C1CCN(C(=O)Nc2cccc(Cn3nc(Nc4ccc(C(F)(F)F)cc4)ccc3=O)c2)CC1` was tested. Which IC50 (Acetylcholinesterase; read-out: IC50) did it give?
The IC50 was 4840 nM.

`CCN(CC)C(=O)C1CCN(C(=O)Nc2cccc(Cn3nc(-c4cccc(C)c4)ccc3=O)c2)CC1` was tested. Which IC50 (Acetylcholinesterase; read-out: IC50) did it give?
The IC50 was 746 nM.

Which IC50 (Acetylcholinesterase; read-out: IC50) does the source give for `CCN(CC)C(=O)C1CCN(C(=O)Nc2cccc(Cn3nc(-c4ccccc4C)ccc3=O)c2)CC1` here?
Its IC50 is 2610 nM.

How did the IC50 (Acetylcholinesterase; read-out: IC50) turn out when `CCc1ccccc1Nc1ccc(=O)n(Cc2cccc(NC(=O)N3CCC(C(=O)N(CC)CC)CC3)c2)n1` was run?
The IC50 was 188 nM.

Which results are given for `CCN(C(=O)C1CCN(C(=O)Nc2cccc(Cn3nc(Nc4ccccc4C)ccc3=O)c2)CC1)C(C)C`?
IC50 (Butyrylcholinesterase): 5500 nM; Ratio IC50 (Rattus norvegicus): 196; IC50 (Acetylcholinesterase; read-out: IC50): 28 nM

For `Cc1ccccc1Nc1ccc(=O)n(Cc2cccc(NC(=O)N3CCC(C(=O)N(C)C(C)C)CC3)c2)n1`, which IC50 (Butyrylcholinesterase) is on record?
The IC50 was 10000 nM.

And the Ratio IC50 (Rattus norvegicus)?
Its Ratio IC50 is 217.

And the IC50 (Acetylcholinesterase; read-out: IC50)?
The IC50 was 46 nM.

Which results are given for `CCN(CC)C(=O)C1CCN(C(=O)Nc2cccc(Cn3nc(Nc4ccccc4C)ccc3=O)c2)CC1`?
IC50 (Butyrylcholinesterase): > 40000 nM; Ratio IC50 (Rattus norvegicus): > 816; IC50 (Acetylcholinesterase; read-out: IC50): 49 nM

Which IC50 (Acetylcholinesterase; read-out: IC50) does the source give for `CCN(CC)C(=O)C1CCN(C(=O)Nc2cccc(Cn3nc(-c4ccc(C)cc4)ccc3=O)c2)CC1` here?
The IC50 was 2010 nM.

`CCN(CC)C(=O)C1CCN(C(=O)Nc2cccc(Cn3nc(Nc4cccc(C)c4)ccc3=O)c2)CC1` was tested. Which IC50 (Acetylcholinesterase; read-out: IC50) did it give?
The IC50 was 1420 nM.

With `Cc1ccccc1Nc1ccc(=O)n(Cc2cccc(NC(=O)N3CCC(C(=O)N4CCOCC4)CC3)c2)n1` as the compound, how does the IC50 (Acetylcholinesterase) read?
Its IC50 is “Not Active”.

With `CCN(CC)C(=O)C1CCN(C(=O)Nc2cccc(Cn3nc(-c4ccc5ccccc5c4)ccc3=O)c2)CC1` as the compound, how does the IC50 (Acetylcholinesterase; read-out: IC50) read?
The IC50 was 462 nM.

`Cc1ccccc1Nc1ccc(=O)n(Cc2cccc(NC(=O)N3CCC(C(=O)N(C(C)C)C(C)C)CC3)c2)n1` was tested. Which IC50 (Acetylcholinesterase; read-out: IC50) did it give?
Its IC50 is 116 nM.

For `CCN(CC)C(=O)C1CCN(C(=O)Nc2cccc(Cn3nc(Nc4cccc(C(F)(F)F)c4)ccc3=O)c2)CC1`, which IC50 (Acetylcholinesterase; read-out: IC50) is on record?
The IC50 was 135 nM.

Which IC50 (Acetylcholinesterase; read-out: IC50) does the source give for `Cc1ccccc1Nc1ccc(=O)n(Cc2cccc(NC(=O)N3CCC(C(=O)N(C)C)CC3)c2)n1` here?
The IC50 was 7600 nM.

Which IC50 (Butyrylcholinesterase) does the source give for `CCN(CC)C(=O)C1CCN(C(=O)Nc2cccc(Cn3nc(-c4ccccc4)ccc3=O)c2)CC1` here?
The IC50 was greater than 40000 nM.

And the Ratio IC50 (Rattus norvegicus)?
The Ratio IC50 was greater than 24.

And the IC50 (Acetylcholinesterase; read-out: IC50)?
The IC50 was 1660 nM.

How did the IC50 (Acetylcholinesterase; read-out: IC50) turn out when `CCN(CC)C(=O)C1CCN(C(=O)Nc2cccc(Cn3nc(-c4cccc(C#N)c4)ccc3=O)c2)CC1` was run?
Its IC50 is 220 nM.

Which IC50 (Butyrylcholinesterase) does the source give for `CCN(CC)C(=O)C1CCN(C(=O)Nc2cccc(Cn3nc(-c4cccc5ccccc45)ccc3=O)c2)CC1` here?
The IC50 was greater than 40000 nM.

What about the Ratio IC50 (Rattus norvegicus) of the same compound?
The Ratio IC50 was greater than 212.

And the IC50 (Acetylcholinesterase; read-out: IC50)?
The IC50 was 188 nM.

For `CCN(CC)C(=O)C1CCN(C(=O)Nc2cccc(Cn3nc(Nc4ccccc4C(C)C)ccc3=O)c2)CC1`, which IC50 (Acetylcholinesterase; read-out: IC50) is on record?
The IC50 was 1500 nM.

With `CCN(C)C(=O)C1CCN(C(=O)Nc2cccc(Cn3nc(Nc4ccccc4C)ccc3=O)c2)CC1` as the compound, how does the IC50 (Butyrylcholinesterase) read?
The IC50 was greater than 40000 nM.

What about the Ratio IC50 (Rattus norvegicus) of the same compound?
The Ratio IC50 was greater than 84.

What about the IC50 (Acetylcholinesterase; read-out: IC50) of the same compound?
The IC50 was 473 nM.

Which IC50 (Acetylcholinesterase; read-out: IC50) does the source give for `CCN(CC)C(=O)C1CCN(C(=O)Nc2cccc(Cn3nc(Nc4ccc(C)cc4)ccc3=O)c2)CC1` here?
Its IC50 is 19800 nM.

For `CCN(CC)C(=O)C1CCN(C(=O)Nc2cccc(Cn3nc(Nc4cccc5ccccc45)ccc3=O)c2)CC1`, which IC50 (Acetylcholinesterase; read-out: IC50) is on record?
The IC50 was 126 nM.

For `c1ccc(CN2CCC(CCN=c3cc4c(n[nH]3)-c3ccccc3C4)CC2)cc1`, which IC50 (Acetylcholinesterase; read-out: IC50) is on record?
The IC50 was 10 nM.

`CCN(CC)C(=O)C1CCN(C(=O)Nc2cccc(Cn3nc(Nc4ccccc4)ccc3=O)c2)CC1` was tested. Which IC50 (Butyrylcholinesterase) did it give?
Its IC50 is greater than 40000 nM.

What about the Ratio IC50 (Rattus norvegicus) of the same compound?
The Ratio IC50 was greater than 12.

What about the IC50 (Acetylcholinesterase; read-out: IC50) of the same compound?
The IC50 was 3280 nM.

For `CCN(CC)C(=O)C1CCN(C(=O)Nc2cccc(Cn3nc(Nc4c(C)cccc4C)ccc3=O)c2)CC1`, which IC50 (Acetylcholinesterase; read-out: IC50) is on record?
Its IC50 is 607 nM.

`CCN(CC)C(=O)C1CCN(C(=O)Nc2cccc(Cn3nc(Nc4ccccc4C(F)(F)F)ccc3=O)c2)CC1` was tested. Which IC50 (Acetylcholinesterase; read-out: IC50) did it give?
The IC50 was 119 nM.

With `c1ccc(CN2CCC(CCNc3cc4c(nn3)-c3ccccc3CC4)CC2)cc1` as the compound, how does the IC50 (Acetylcholinesterase; read-out: IC50) read?
The IC50 was 39 nM.

How did the IC50 (Acetylcholinesterase; read-out: IC50) turn out when `CCN(CC)C(=O)C1CCN(C(=O)Nc2cccc(Cn3nc(-c4cccc(Br)c4)ccc3=O)c2)CC1` was run?
The IC50 was 623 nM.
